Assay results from ChEMBL document CHEMBL4014345, “Development of Selective Clk1 and -4 Inhibitors for Cellular Depletion of Cancer-Relevant Proteins” (J Med Chem, 2017).
pIC50: −log10 of the molar value. Each block holds one compound with its values, some of them ahead of it.

Tests used:
[1] = biological target: T1, Dual specificity protein kinase CLK1 (Homo sapiens, UniProt P49759); experiment: Inhibition of recombinant human GST-tagged Clk1 expressed in Escherichia coli at 100 nM using RS repeat substrate peptide after 15 mins in presence of [gamma-32]-ATP
Target sequence in this assay (P49759 whole entry, looked up): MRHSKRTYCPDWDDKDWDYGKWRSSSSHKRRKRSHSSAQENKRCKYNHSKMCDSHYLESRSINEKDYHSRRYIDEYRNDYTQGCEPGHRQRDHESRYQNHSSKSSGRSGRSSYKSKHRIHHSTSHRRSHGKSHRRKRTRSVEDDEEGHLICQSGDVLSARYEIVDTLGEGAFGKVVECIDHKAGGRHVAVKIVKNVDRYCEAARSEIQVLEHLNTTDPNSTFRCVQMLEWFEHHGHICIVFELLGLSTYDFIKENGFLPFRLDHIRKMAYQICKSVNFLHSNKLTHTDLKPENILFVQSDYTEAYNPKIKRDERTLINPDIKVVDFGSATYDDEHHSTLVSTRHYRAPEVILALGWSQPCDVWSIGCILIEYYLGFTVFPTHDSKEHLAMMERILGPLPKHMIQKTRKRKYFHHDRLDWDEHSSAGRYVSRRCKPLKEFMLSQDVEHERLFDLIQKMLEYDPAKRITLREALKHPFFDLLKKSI

[2] = biological target: T1, Dual specificity protein kinase CLK1; experiment: Inhibition of recombinant human GST-tagged Clk1 expressed in Escherichia coli using RS repeat substrate peptide after 15 mins in presence of [gamma-32]-ATP
Target sequence in this assay (P49759 whole entry): as the sequence (P49759 whole entry, looked up) above

[3] = biological target: T2, Dual specificity protein kinase CLK1/CLK4 (Homo sapiens, UniProt Q9HAZ1+P49759); experiment: Inhibition of CLK1/4 in human T24 cells assessed as down regulation of HDAC1 expression at 5 uM after 3 days by Western blot analysis relative to control; type: cell-based
How it was run: (§1)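 T24 or MDA-MB-231 cells were grown in DMEM to 70% confluency. The medium was replaced with compound diluted in DMEM, and cells were kept 3 days. Total protein was immunoblotted with monoclonal antibodies in 3% BSA/PBS against EGFR, p70S6K α, PARP-1, ERK2, HDAC1, CD44, PCNA and GRP94.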

[4] = biological target: T2, Dual specificity protein kinase CLK1/CLK4; experiment: Inhibition of CLK1/4 in human MDA-MB-231 cells assessed as down regulation of S6 kinase expression after 3 days by Western blot analysis; type: cell-based; how it was run: as §1
[5] = biological target: T2, Dual specificity protein kinase CLK1/CLK4; experiment: Inhibition of CLK1/4 in human MDA-MB-231 cells assessed as down regulation of S6 kinase expression at 2.5 uM after 3 days by Western blot analysis relative to control; type: cell-based; how it was run: as §1
[6] = biological target: T2, Dual specificity protein kinase CLK1/CLK4; experiment: Inhibition of CLK1/4 in human T24 cells assessed as down regulation of HDAC1 expression at 10 uM after 3 days by Western blot analysis relative to control; type: cell-based; how it was run: as §1
T-24 = experiment: Cytotoxicity against human T24 cells assessed as growth inhibition after 5 days by MTT assay; type: functional; conditions: T-24, 120 h
How it was run: (§2)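 They were seeded at 5000 cells per well onto compound or DMSO (0.2% final). Plates were kept 5 days at 37 °C in 5% CO2 with no medium change, then read by MTT.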

[7] = biological target: T2, Dual specificity protein kinase CLK1/CLK4; experiment: Inhibition of CLK1/4 in human MDA-MB-231 cells assessed as down regulation of S6 kinase expression at 10 uM after 3 days by Western blot analysis relative to control; type: cell-based; how it was run: as §1
[8] = biological target: T2, Dual specificity protein kinase CLK1/CLK4; experiment: Inhibition of CLK1/4 in human T24 cells assessed as down regulation of HDAC1 expression after 3 days by Western blot analysis; type: cell-based; how it was run: as §1
[9] = biological target: T2, Dual specificity protein kinase CLK1/CLK4; experiment: Inhibition of CLK1/4 in human MDA-MB-231 cells assessed as down regulation of EGFR expression after 3 days by Western blot analysis; type: cell-based; how it was run: as §1
[10] = biological target: T2, Dual specificity protein kinase CLK1/CLK4; experiment: Inhibition of CLK1/4 in human MDA-MB-231 cells assessed as down regulation of EGFR expression at 2.5 uM after 3 days by Western blot analysis relative to control; type: cell-based; how it was run: as §1
[11] = biological target: T2, Dual specificity protein kinase CLK1/CLK4; experiment: Inhibition of CLK1/4 in human T24 cells assessed as down regulation of EGFR expression at 15 uM after 3 days by Western blot analysis relative to control; type: cell-based; how it was run: as §1
[12] = biological target: T2, Dual specificity protein kinase CLK1/CLK4; experiment: Inhibition of CLK1/4 in human MDA-MB-231 cells assessed as down regulation of EGFR expression at 10 uM after 3 days by Western blot analysis relative to control; type: cell-based; how it was run: as §1
[13] = biological target: T2, Dual specificity protein kinase CLK1/CLK4; experiment: Inhibition of CLK1/4 in human MDA-MB-231 cells assessed as down regulation of S6 kinase expression at 20 uM after 3 days by Western blot analysis relative to control; type: cell-based; how it was run: as §1
[14] = biological target: T2, Dual specificity protein kinase CLK1/CLK4; experiment: Inhibition of CLK1/4 in human T24 cells assessed as down regulation of HDAC1 expression at 15 uM after 3 days by Western blot analysis relative to control; type: cell-based; how it was run: as §1
[15] = biological target: T2, Dual specificity protein kinase CLK1/CLK4; experiment: Inhibition of CLK1/4 in human MDA-MB-231 cells assessed as down regulation of EGFR expression at 20 uM after 3 days by Western blot analysis relative to control; type: cell-based; how it was run: as §1
[16] = biological target: T2, Dual specificity protein kinase CLK1/CLK4; experiment: Inhibition of CLK1/4 in human T24 cells assessed as down regulation of EGFR expression at 5 uM after 3 days by Western blot analysis relative to control; type: cell-based; how it was run: as §1
[17] = biological target: T2, Dual specificity protein kinase CLK1/CLK4; experiment: Inhibition of CLK1/4 in human T24 cells assessed as down regulation of EGFR expression after 3 days by Western blot analysis; type: cell-based; how it was run: as §1
[18] = biological target: T2, Dual specificity protein kinase CLK1/CLK4; experiment: Inhibition of CLK1/4 in human MDA-MB-231 cells assessed as down regulation of EGFR expression at 5 uM after 3 days by Western blot analysis relative to control; type: cell-based; how it was run: as §1
[19] = biological target: T2, Dual specificity protein kinase CLK1/CLK4; experiment: Inhibition of CLK1/4 in human MDA-MB-231 cells assessed as down regulation of S6 kinase expression at 5 uM after 3 days by Western blot analysis relative to control; type: cell-based; how it was run: as §1
[20] = biological target: T2, Dual specificity protein kinase CLK1/CLK4; experiment: Inhibition of CLK1/4 in human T24 cells assessed as down regulation of EGFR expression at 10 uM after 3 days by Western blot analysis relative to control; type: cell-based; how it was run: as §1
MDA-MB-231 = experiment: Cytotoxicity against human MDA-MB-231 cells assessed as growth inhibition after 5 days by MTT assay; type: functional; conditions: MDA-MB-231, 120 h; how it was run: as §2

inhibition [1]: 0%
SMILES: COc1ccc2sc(C(=O)NCc3ccccn3)cc2c1

inhibition [1]: 32.9%
SMILES: COc1ccc2sc(C(=O)N(C)CCc3ccccc3)cc2c1

inhibition [1]: 0.54%
SMILES: COc1ccc2sc(C(=O)Nc3ccccc3)cc2c1

inhibition [1]: 7.7%
SMILES: COc1ccc2sc(C(=O)NCCN)cc2c1

inhibition [1]: 31.6%
SMILES: COc1cccc(CN(C)C(=O)c2cc3cc(OC)ccc3s2)c1

inhibition [1]: 33.4%
SMILES: COc1ccc2sc(C(=O)NCc3ccco3)cc2c1

inhibition [1]: 0%
SMILES: COc1ccc2sc(C(=O)N[C@@H](C)C(=O)O)cc2c1

inhibition [1]: 37%
SMILES: C=CCNC(=O)c1cc2cc(OC)ccc2s1

pIC50 [2]: 6.97
inhibition [1]: 50.7%
SMILES: COc1ccc2sc(C(=O)NCCc3ccccc3)cc2c1

inhibition [1]: 23.5%
SMILES: COc1ccc2sc(C(=O)NCc3ccc(F)cc3)cc2c1

inhibition [1]: 0%
SMILES: COc1ccc2sc(C(=O)N3CCOCC3)cc2c1

inhibition [1]: 25.9%
SMILES: COc1ccc2sc(C(=O)N(C)Cc3cccc(C)c3)cc2c1

inhibition [1]: 0%
SMILES: COc1ccc2sc(C(=O)N3CCCCC3)cc2c1

inhibition [1]: 18.8%
SMILES: COC(=O)[C@@H](NC(=O)c1cc2cc(OC)ccc2s1)C(C)C

inhibition [1]: 43.2%
SMILES: COc1ccc2sc(C(=O)N(C)Cc3ccccc3F)cc2c1

inhibition [3]: 13.7%
IC50 [4]: > 20 µM
inhibition [5]: 0%
inhibition [6]: 16.1%
inhibition [7]: 8%
IC50 [8]: > 15 µM
IC50 [9]: > 20 µM
inhibition [10]: 13.1%
inhibition [1]: 33.9%
inhibition [11]: 36.6%
inhibition [12]: 30.9%
inhibition [13]: 10.9%
inhibition [14]: 0%
inhibition [15]: 25.1%
inhibition [16]: 26%
IC50 [17]: > 15 µM
inhibition [18]: 36.7%
inhibition [19]: 7.8%
inhibition [20]: 32.9%
SMILES: COc1ccc2sc(C(=O)NCc3cccc(F)c3)cc2c1
GI50 (T-24): > 40 µM
GI50 (MDA-MB-231): > 40 µM

inhibition [1]: 6%
SMILES: COc1ccc2sc(C(=O)N[C@H](C)C(C)(C)C)cc2c1

inhibition [1]: 0%
SMILES: COc1ccc2sc(C(=O)N[C@H](C(=O)O)C(C)C)cc2c1

inhibition [1]: 0%
SMILES: COc1ccc2sc(C(=O)NCCn3ccnc3)cc2c1
